# Measurements from ChEMBL document CHEMBL4689842, “EUbOPEN Chemogenomics Library wave 1” (2021).
# Test system: U2OS
# Test: Multiplex assay against U2OS
# Assay type: toxicity, cell-based
# Conditions: human
# In short: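 Live cells were stained at seeding with Hoechst33342, BioTracker Green Microtubule Cytoskeleton Dye, MitoTracker Red and Annexin V Alexa Fluor 680, then imaged on a CQ1 microscope at 37°C and 5% CO2 after compound addition. CellPathfinder machine-learning gating split cells into Hoechst high-intensity objects or normal cells. Normal cells were split into healthy, pyknosed or fragmented nuclei, and pyknosed cells into mitotic or apoptotic. Tubulin, mitochondrial-mass and membrane-permeability phenotypes are per cents of healthy-nucleus cells.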
# [1] = 12 h, 0 µM, compound concentration 0 uM, replicate 1
# [2] = 12 h, 0 µM, compound concentration 0 uM, replicate 2
# [3] = 12 h, 1 µM, compound concentration 1 uM, replicate 1
# [4] = 12 h, 1 µM, compound concentration 1 uM, replicate 2
# [5] = 24 h, 0 µM, compound concentration 0 uM, replicate 1
# [6] = 24 h, 0 µM, compound concentration 0 uM, replicate 2
# [7] = 24 h, 1 µM, compound concentration 1 uM, replicate 1
# [8] = 24 h, 1 µM, compound concentration 1 uM, replicate 2
# [9] = 12 h, 10 µM, compound concentration 10 uM, replicate 1
# [10] = 12 h, 10 µM, compound concentration 10 uM, replicate 2
# [11] = 24 h, 10 µM, compound concentration 10 uM, replicate 1
# [12] = 24 h, 10 µM, compound concentration 10 uM, replicate 2
# [13] = 48 h, 1 µM, compound concentration 1 uM, replicate 1
# [14] = 48 h, 1 µM, compound concentration 1 uM, replicate 2
# [15] = 48 h, 10 µM, compound concentration 10 uM, replicate 1
# [16] = 48 h, 10 µM, compound concentration 10 uM, replicate 2
smiles,measurement,setting,value
CCNc1cc(N[C@H]2CC[C@H](O)CC2)nc(Nc2ccc3c(ccn3Cc3ccccc3)c2)n1,Population Apoptotic (%),[1],37%
same,Population Fragmented Nuclei (%),[1],14%
same,Population Healthy Nuclei (%),[1],59%
same,Population Hoechst High Intensity Objects (%),[1],6%
same,Population Membrane Permeable-Phenotype (%),[1],39%
same,Population Mitochondria Different-Phenotype (%),[1],98%
same,Population Mitotic Cells (%),[1],62%
same,Population Normal (%),[1],93%
same,Population Pyknosed Nuclei (%),[1],25%
same,Population Tubulin-Different-Phenotype (%),[1],100%
same,Total Cell Count,[1],243
same,Population Apoptotic (%),[2],62%
same,Population Fragmented Nuclei (%),[2],20%
same,Population Healthy Nuclei (%),[2],57%
same,Population Hoechst High Intensity Objects (%),[2],7%
same,Population Membrane Permeable-Phenotype (%),[2],69%
same,Population Mitochondria Different-Phenotype (%),[2],100%
same,Population Mitotic Cells (%),[2],37%
same,Population Normal (%),[2],92%
same,Population Pyknosed Nuclei (%),[2],22%
same,Total Cell Count,[2],117
same,Population Apoptotic (%),[3],64%
same,Population Fragmented Nuclei (%),[3],4%
same,Population Healthy Nuclei (%),[3],81%
same,Population Hoechst High Intensity Objects (%),[3],1%
same,Population Membrane Permeable-Phenotype (%),[3],33%
same,Population Mitochondria Different-Phenotype (%),[3],30%
same,Population Mitotic Cells (%),[3],35%
same,Population Normal (%),[3],98%
same,Population Pyknosed Nuclei (%),[3],13%
same,Population Tubulin-Different-Phenotype (%),[3],88%
same,Total Cell Count,[3],129
same,Population Apoptotic (%),[4],42%
same,Population Fragmented Nuclei (%),[4],11%
same,Population Healthy Nuclei (%),[4],75%
same,Population Hoechst High Intensity Objects (%),[4],11%
same,Population Membrane Permeable-Phenotype (%),[4],18%
same,Population Mitochondria Different-Phenotype (%),[4],55%
same,Population Mitotic Cells (%),[4],57%
same,Population Normal (%),[4],88%
same,Population Tubulin-Different-Phenotype (%),[4],76%
same,Total Cell Count,[4],120
same,Population Apoptotic (%),[5],65%
same,Population Fragmented Nuclei (%),[5],14%
same,Population Healthy Nuclei (%),[5],46%
same,Population Hoechst High Intensity Objects (%),[5],4%
same,Population Membrane Permeable-Phenotype (%),[5],83%
same,Population Mitotic Cells (%),[5],34%
same,Population Normal (%),[5],95%
same,Population Pyknosed Nuclei (%),[5],39%
same,Population Tubulin-Different-Phenotype (%),[5],99%
same,Total Cell Count,[5],273
same,Population Apoptotic (%),[6],71%
same,Population Fragmented Nuclei (%),[6],23%
same,Population Healthy Nuclei (%),[6],47%
same,Population Hoechst High Intensity Objects (%),[6],10%
same,Population Membrane Permeable-Phenotype (%),[6],92%
same,Population Mitochondria Different-Phenotype (%),[6],100%
same,Population Mitotic Cells (%),[6],28%
same,Population Normal (%),[6],89%
same,Population Pyknosed Nuclei (%),[6],29%
same,Population Tubulin-Different-Phenotype (%),[6],100%
same,Total Cell Count,[6],121
same,Population Apoptotic (%),[7],33%
same,Population Fragmented Nuclei (%),[7],9%
same,Population Healthy Nuclei (%),[7],77%
same,Population Hoechst High Intensity Objects (%),[7],2%
same,Population Membrane Permeable-Phenotype (%),[7],22%
same,Population Mitochondria Different-Phenotype (%),[7],42%
same,Population Mitotic Cells (%),[7],66%
same,Population Normal (%),[7],97%
same,Population Pyknosed Nuclei (%),[7],12%
same,Population Tubulin-Different-Phenotype (%),[7],69%
same,Total Cell Count,[7],167
same,Population Apoptotic (%),[8],70%
same,Population Fragmented Nuclei (%),[8],14%
same,Population Healthy Nuclei (%),[8],71%
same,Population Hoechst High Intensity Objects (%),[8],9%
same,Population Membrane Permeable-Phenotype (%),[8],23%
same,Population Mitochondria Different-Phenotype (%),[8],53%
same,Population Mitotic Cells (%),[8],29%
same,Population Normal (%),[8],90%
same,Population Pyknosed Nuclei (%),[8],14%
same,Population Tubulin-Different-Phenotype (%),[8],65%
same,Total Cell Count,[8],132
CCN1CCN(Cc2ccc(Nc3ncc(F)c(-c4cc(F)c5nc(C)n(C(C)C)c5c4)n3)nc2)CC1.CS(=O)(=O)O,Population Apoptotic (%),[3],46%
same,Population Fragmented Nuclei (%),[3],18%
same,Population Healthy Nuclei (%),[3],63%
same,Population Hoechst High Intensity Objects (%),[3],8%
same,Population Membrane Permeable-Phenotype (%),[3],4%
same,Population Mitochondria Different-Phenotype (%),[3],92%
same,Population Mitotic Cells (%),[3],53%
same,Population Normal (%),[3],91%
same,Population Pyknosed Nuclei (%),[3],17%
same,Population Tubulin-Different-Phenotype (%),[3],91%
same,Total Cell Count,[3],160
same,Population Apoptotic (%),[4],40%
same,Population Fragmented Nuclei (%),[4],17%
same,Population Healthy Nuclei (%),[4],67%
same,Population Hoechst High Intensity Objects (%),[4],6%
same,Population Membrane Permeable-Phenotype (%),[4],8%
same,Population Mitochondria Different-Phenotype (%),[4],91%
same,Population Mitotic Cells (%),[4],60%
same,Population Normal (%),[4],93%
same,Population Pyknosed Nuclei (%),[4],14%
same,Population Tubulin-Different-Phenotype (%),[4],97%
same,Total Cell Count,[4],73
same,Population Apoptotic (%),[9],82%
same,Population Fragmented Nuclei (%),[9],35%
same,Population Healthy Nuclei (%),[9],29%
same,Population Hoechst High Intensity Objects (%),[9],5%
same,Population Membrane Permeable-Phenotype (%),[9],66%
same,Population Mitochondria Different-Phenotype (%),[9],100%
same,Population Mitotic Cells (%),[9],18%
same,Population Normal (%),[9],94%
same,Population Pyknosed Nuclei (%),[9],35%
same,Total Cell Count,[9],151
same,Population Apoptotic (%),[10],83%
same,Population Fragmented Nuclei (%),[10],32%
same,Population Healthy Nuclei (%),[10],22%
same,Population Hoechst High Intensity Objects (%),[10],9%
same,Population Membrane Permeable-Phenotype (%),[10],88%
same,Population Mitochondria Different-Phenotype (%),[10],94%
same,Population Mitotic Cells (%),[10],16%
same,Population Normal (%),[10],90%
same,Population Pyknosed Nuclei (%),[10],45%
same,Population Tubulin-Different-Phenotype (%),[10],100%
same,Total Cell Count,[10],88
same,Population Apoptotic (%),[7],53%
same,Population Fragmented Nuclei (%),[7],19%
same,Population Healthy Nuclei (%),[7],59%
same,Population Hoechst High Intensity Objects (%),[7],8%
same,Population Membrane Permeable-Phenotype (%),[7],10%
same,Population Mitochondria Different-Phenotype (%),[7],91%
same,Population Mitotic Cells (%),[7],46%
same,Population Normal (%),[7],91%
same,Population Pyknosed Nuclei (%),[7],20%
same,Population Tubulin-Different-Phenotype (%),[7],89%
same,Total Cell Count,[7],171
same,Population Apoptotic (%),[8],58%
same,Population Fragmented Nuclei (%),[8],20%
same,Population Healthy Nuclei (%),[8],61%
same,Population Hoechst High Intensity Objects (%),[8],10%
same,Population Membrane Permeable-Phenotype (%),[8],21%
same,Population Mitochondria Different-Phenotype (%),[8],85%
same,Population Mitotic Cells (%),[8],41%
same,Population Normal (%),[8],89%
same,Population Pyknosed Nuclei (%),[8],17%
same,Population Tubulin-Different-Phenotype (%),[8],87%
same,Total Cell Count,[8],75
same,Population Apoptotic (%),[11],96%
same,Population Fragmented Nuclei (%),[11],41%
same,Population Healthy Nuclei (%),[11],8%
same,Population Hoechst High Intensity Objects (%),[11],8%
same,Population Membrane Permeable-Phenotype (%),[11],72%
same,Population Mitochondria Different-Phenotype (%),[11],90%
same,Population Mitotic Cells (%),[11],3%
same,Population Normal (%),[11],91%
same,Population Pyknosed Nuclei (%),[11],49%
same,Population Tubulin-Different-Phenotype (%),[11],90%
same,Total Cell Count,[11],135
same,Population Apoptotic (%),[12],97%
same,Population Fragmented Nuclei (%),[12],27%
same,Population Healthy Nuclei (%),[12],13%
same,Population Hoechst High Intensity Objects (%),[12],20%
same,Population Membrane Permeable-Phenotype (%),[12],100%
same,Population Mitochondria Different-Phenotype (%),[12],87%
same,Population Mitotic Cells (%),[12],2%
same,Population Normal (%),[12],79%
same,Population Pyknosed Nuclei (%),[12],59%
same,Population Tubulin-Different-Phenotype (%),[12],100%
same,Total Cell Count,[12],74
same,Population Apoptotic (%),[13],55%
same,Population Fragmented Nuclei (%),[13],26%
same,Population Membrane Permeable-Phenotype (%),[13],18%
same,Population Mitochondria Different-Phenotype (%),[13],82%
same,Population Mitotic Cells (%),[13],44%
same,Population Pyknosed Nuclei (%),[13],21%
same,Population Tubulin-Different-Phenotype (%),[13],79%
same,Total Cell Count,[13],215
same,Population Apoptotic (%),[14],64%
same,Population Fragmented Nuclei (%),[14],25%
same,Population Healthy Nuclei (%),[14],51%
same,Population Hoechst High Intensity Objects (%),[14],8%
same,Population Membrane Permeable-Phenotype (%),[14],31%
same,Population Mitochondria Different-Phenotype (%),[14],71%
same,Population Mitotic Cells (%),[14],35%
same,Population Normal (%),[14],91%
same,Population Pyknosed Nuclei (%),[14],22%
same,Population Tubulin-Different-Phenotype (%),[14],84%
same,Total Cell Count,[14],81
same,Population Apoptotic (%),[15],98%
same,Population Fragmented Nuclei (%),[15],43%
same,Population Healthy Nuclei (%),[15],2%
same,Population Hoechst High Intensity Objects (%),[15],15%
same,Population Membrane Permeable-Phenotype (%),[15],100%
same,Population Mitochondria Different-Phenotype (%),[15],100%
same,Population Mitotic Cells (%),[15],1%
same,Population Normal (%),[15],84%
same,Population Pyknosed Nuclei (%),[15],53%
same,Population Tubulin-Different-Phenotype (%),[15],100%
same,Total Cell Count,[15],137
same,Population Apoptotic (%),[16],100%
same,Population Fragmented Nuclei (%),[16],17%
same,Population Healthy Nuclei (%),[16],45%
same,Population Hoechst High Intensity Objects (%),[16],34%
same,Population Mitochondria Different-Phenotype (%),[16],95%
same,Population Mitotic Cells (%),[16],0%
same,Population Normal (%),[16],65%
same,Population Pyknosed Nuclei (%),[16],36%
same,Population Tubulin-Different-Phenotype (%),[16],95%
same,Total Cell Count,[16],70
